Columns and labels:
Type in all cases: functional
Hs-578T = assay: Cytotoxicity against human Hs578T cells after 48 hrs by SRB assay
Summary of the method: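 NCI five-dose screen: cells preincubated 24 h at 37 °C, 5% CO₂, with time-zero plates TCA-fixed. Five 10-fold dilutions (0.01–100) were added and cells incubated for 48 h, then fixed in 10% TCA for 60 min at 4 °C. Staining used 0.4% SRB in 1% acetic acid, solubilised in 10 mM Tris, with A515 read. GI₅₀, TGI and LC₅₀ were derived from Tz, control and test absorbances.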

DU-145 = assay: Cytotoxicity against human DU145 cells after 48 hrs by SRB assay; conditions: DU-145, 48 h
Summary of the method: (§1)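 NCI 60-line five-dose screen. Cells were preincubated 24 h at 37 °C under 5% CO2 and 100% humidity, and time-zero plates were TCA-fixed when compound was added. Five 10-fold concentrations (0.01–100) were tested for 48 h. Cells were fixed with cold TCA (final 10%, 60 min, 4 °C), stained with 0.4% SRB for 10 min, and read at 515 nm. GI50, TGI and LC50 came from growth-percentage formulas, with out-of-range values given as > or <.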

RXF 393 = assay: Cytotoxicity against human RXF393 cells after 48 hrs by SRB assay; conditions: RXF 393, 48 h; summary of the method: as §1
A498 = assay: Cytotoxicity against human A498 cells after 48 hrs by SRB assay; conditions: A498, 48 h; summary of the method: as §1
786-0 = assay: Cytotoxicity against human 786-0 cells after 48 hrs by SRB assay; conditions: 786-0, 48 h; summary of the method: as §1
UACC-257 = assay: Cytotoxicity against human UACC257 cells after 48 hrs by SRB assay; conditions: UACC-257, 48 h
Summary of the method: (§2)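 NCI 60-line five-dose screen: cells plated, held 24 h at 37 °C, 5% CO₂ before treatment, with a TCA-fixed time-zero plate. Five final concentrations (0.01–100 µM, 10-fold dilutions) for 48 h. Cells fixed with cold TCA (10% final) and stained with 0.4% SRB in 1% acetic acid. Dye dissolved in 10 mM Tris and read at 515 nm. GI₅₀, TGI and LC₅₀ taken from percent-growth curves.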

SK-MEL-28 = assay: Cytotoxicity against human SK-MEL-28 cells after 48 hrs by SRB assay; conditions: SK-MEL-28, 48 h; summary of the method: as §1
M14 = assay: Cytotoxicity against human M14 cells after 48 hrs by SRB assay; conditions: M14, 48 h; summary of the method: as §1
LOX IMVI = assay: Cytotoxicity against human LOXIMVI cells after 48 hrs by SRB assay; summary of the method: as §1
SNB-75 = assay: Cytotoxicity against human SNB75 cells after 48 hrs by SRB assay; conditions: SNB-75, 48 h; summary of the method: as §2
SW-620 = assay: Cytotoxicity against human SW620 cells after 48 hrs by SRB assay; conditions: SW-620, 48 h; summary of the method: as §2
NCI-H322M = assay: Cytotoxicity against human NCI-H322M cells after 48 hrs by SRB assay; summary of the method: as §1
NCI-H226 = assay: Cytotoxicity against human NCI-H226 cells after 48 hrs by SRB assay; conditions: NCI-H226, 48 h; summary of the method: as §1
RPMI-8226 = assay: Cytotoxicity against human RPMI8226 cells after 48 hrs by SRB assay; conditions: RPMI-8226, 48 h; summary of the method: as §1
MOLT-4 = assay: Cytotoxicity against human MOLT4 cells after 48 hrs by SRB assay; conditions: MOLT-4, 48 h; summary of the method: as §1
CCRF-CEM = assay: Cytotoxicity against human CCRF-CEM cells after 48 hrs by SRB assay; summary of the method: as §1
IGROV-1 = assay: Cytotoxicity against human IGROV1 cells assessed as cell growth at 10 uM after 48 hrs by SRB assay relative to control; conditions: IGROV-1, 48 h, read-out: Activity
Summary of the method: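 Single-dose NCI screen. Compound was added at 1 × 10^-5 M and cultures were incubated 48 h. End point was sulforhodamine B protein staining, reported as percent growth of treated cells versus untreated control cells.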

[1] = read-out: LC50 (the source's name)
[2] = read-out: pLC50 (the source's name) (converted)

Compound: O=C(CCc1nnc2sc(-c3ccc(Cl)cc3Cl)nn12)c1nc2ccccc2[nH]1
- GI50 (Hs-578T; read-out: GI50): 478 nM
- CC50 (Hs-578T; [1]): > 100000 nM
- GI50 (Hs-578T; read-out: pGI50 (converted)): 479 nM
- CC50 (Hs-578T; [2]): > 100000 nM
- GI50 (DU-145; read-out: GI50): 1200 nM
- CC50 (DU-145; [1]): 5020 nM
- TGI (DU-145; read-out: TGI): 2460 nM
- GI50 (DU-145; read-out: pGI50 (converted)): 1200 nM
- CC50 (DU-145; [2]): 5010 nM
- TGI (DU-145; read-out: pTGI (converted)): 2450 nM
- GI50 (RXF 393; read-out: GI50): 674 nM
- CC50 (RXF 393; [1]): 4550 nM
- TGI (RXF 393; read-out: TGI): 1990 nM
- GI50 (RXF 393; read-out: pGI50 (converted)): 676 nM
- CC50 (RXF 393; [2]): 4570 nM
- TGI (RXF 393; read-out: pTGI (converted)): 2000 nM
- GI50 (A498; read-out: GI50): 1100 nM
- LC50 (concentration giving 50% net cell kill) (A498; read-out: LC50): 4890 nM
- TGI (A498; read-out: TGI): 2320 nM
- GI50 (A498; read-out: pGI50 (converted)): 1100 nM
- LC50 (concentration giving 50% net cell kill) (A498; read-out: pLC50 (converted)): 4900 nM
- TGI (A498; read-out: pTGI (converted)): 2340 nM
- GI50 (786-0; read-out: GI50): 1590 nM
- LC50 (786-0; read-out: LC50): 5920 nM
- TGI (786-0; read-out: TGI): 3060 nM
- GI50 (786-0; read-out: pGI50 (converted)): 1580 nM
- LC50 (786-0; read-out: pLC50 (converted)): 5890 nM
- TGI (786-0; read-out: pTGI (converted)): 3090 nM
- GI50 (UACC-257; read-out: GI50): 2100 nM
- LC50 (UACC-257; read-out: LC50): 22500 nM
- TGI (UACC-257; read-out: TGI): 5010 nM
- GI50 (UACC-257; read-out: pGI50 (converted)): 2090 nM
- LC50 (UACC-257; read-out: pLC50 (converted)): 22400 nM
- TGI (UACC-257; read-out: pTGI (converted)): 5010 nM
- GI50 (SK-MEL-28; read-out: GI50): 474 nM
- CC50 (SK-MEL-28; [1]): 4240 nM
- TGI (SK-MEL-28; read-out: TGI): 1670 nM
- GI50 (SK-MEL-28; read-out: pGI50 (converted)): 479 nM
- CC50 (SK-MEL-28; [2]): 4270 nM
- TGI (SK-MEL-28; read-out: pTGI (converted)): 1660 nM
- GI50 (M14; read-out: GI50): 596 nM
- TGI (M14; read-out: TGI): 2450 nM
- GI50 (M14; read-out: pGI50 (converted)): 603 nM
- TGI (M14; read-out: pTGI (converted)): 2450 nM
- GI50 (LOX IMVI; read-out: GI50): 363 nM
- TGI (LOX IMVI; read-out: TGI): 1590 nM
- GI50 (LOX IMVI; read-out: pGI50 (converted)): 363 nM
- TGI (LOX IMVI; read-out: pTGI (converted)): 1580 nM
- GI50 (SNB-75; read-out: GI50): 1960 nM
- CC50 (SNB-75; [1]): 17100 nM
- TGI (SNB-75; read-out: TGI): 4650 nM
- GI50 (SNB-75; read-out: pGI50 (converted)): 1950 nM
- CC50 (SNB-75; [2]): 17000 nM
- TGI (SNB-75; read-out: pTGI (converted)): 4680 nM
- GI50 (SW-620; read-out: GI50): 204 nM
- CC50 (SW-620; [1]): 2480 nM
- TGI (SW-620; read-out: TGI): 545 nM
- GI50 (SW-620; read-out: pGI50 (converted)): 204 nM
- CC50 (SW-620; [2]): 2510 nM
- TGI (SW-620; read-out: pTGI (converted)): 550 nM
- GI50 (NCI-H322M; read-out: GI50): 1760 nM
- CC50 (NCI-H322M; [1]): 7940 nM
- TGI (NCI-H322M; read-out: TGI): 3740 nM
- GI50 (NCI-H322M; read-out: pGI50 (converted)): 1780 nM
- CC50 (NCI-H322M; [2]): 7940 nM
- TGI (NCI-H322M; read-out: pTGI (converted)): 3720 nM
- GI50 (NCI-H226; read-out: GI50): 244 nM
- CC50 (NCI-H226; [1]): 2590 nM
- TGI (NCI-H226; read-out: TGI): 696 nM
- GI50 (NCI-H226; read-out: pGI50 (converted)): 245 nM
- CC50 (NCI-H226; [2]): 2570 nM
- TGI (NCI-H226; read-out: pTGI (converted)): 692 nM
- GI50 (RPMI-8226; read-out: GI50): 352 nM
- CC50 (RPMI-8226; [1]): > 100000 nM
- TGI (RPMI-8226; read-out: TGI): 1760 nM
- GI50 (RPMI-8226; read-out: pGI50 (converted)): 355 nM
- CC50 (RPMI-8226; [2]): > 100000 nM
- TGI (RPMI-8226; read-out: pTGI (converted)): 1780 nM
- GI50 (MOLT-4; read-out: GI50): 282 nM
- CC50 (MOLT-4; [1]): > 100000 nM
- TGI (MOLT-4; read-out: TGI): > 100000 nM
- GI50 (MOLT-4; read-out: pGI50 (converted)): 282 nM
- CC50 (MOLT-4; [2]): > 100000 nM
- TGI (MOLT-4; read-out: pTGI): > 100000 nM
- GI50 (CCRF-CEM; read-out: GI50): 265 nM
- CC50 (CCRF-CEM; [1]): > 100000 nM
- TGI (CCRF-CEM; read-out: TGI): 974 nM
- GI50 (CCRF-CEM; read-out: pGI50 (converted)): 263 nM
- CC50 (CCRF-CEM; [2]): > 100000 nM
- TGI (CCRF-CEM; read-out: pTGI (converted)): 977 nM
- growth at 10 µM (IGROV-1): 0.38%
